Source: ChEMBL document CHEMBL1153109, “New potent 5-nitroindazole derivatives as inhibitors of Trypanosoma cruzi growth: synthesis, biological evaluation, and mechanism of action studies” (Bioorg Med Chem, 2009)

What was measured:
[1] = system: Trypanosoma cruzi; experiment: Inhibition of parasitic respiration in Trypanosoma cruzi tulahuen epimastigotes assessed as oxygen uptake at 0.208 mM relative to control; type: functional
[2] = system: Trypanosoma cruzi; experiment: Inhibition of parasitic respiration in Trypanosoma cruzi tulahuen epimastigotes assessed as oxygen uptake at 0.104 mM relative to control; type: functional
[3] = system: Radical scavenging activity; experiment: Antioxidant activity assessed as DPPH radical scavenging activity; type: functional; parameters: concentration or dose not given beside the values
In short: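 Scavenging of DPPH radical measured by ESR. Reaction mixtures contain 1.0 mM dpph and 1.0 mM 5-NI, both prepared in acetonitrile. The control contains no 5-NI. Signal recorded 1 min after the start of the reaction at microwave frequency 9.72 GHz and power 20 mW.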

[4] = system: Trypanosoma cruzi; experiment: Antitrypanosomal activity against Trypanosoma cruzi CL Brener epimastigotes after 5 days; type: functional, organism-based; details: 120 h
In short: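 CL Brener epimastigotes grown at 28 °C in BHI–Tryptose with 5% FBS. Stationary-phase (10-day) cells inoculated at 1 × 10⁶ cells/mL into medium with drug from a DMSO stock (final DMSO ≤0.4%); control contains 0.4% DMSO. Growth followed by A600. Inhibition at day 5 is computed from the day 0 and day 5 absorbances relative to control. IC50 is the concentration reducing the absorbance ratio to 50%.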

[5] = system: Caco-2; experiment: Cytotoxicity against human Caco-2 cells at 25 uM by MTT assay; type: cell-based; details: caco-2, 25 µM
In short: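 Caco-2 cells kept in DMEM-F12 with 10% FBS, penicillin and streptomycin at 37 °C, 5% CO₂. Cells plated at 5 × 10⁴ cells/mL, then exposed to compound in PBS for 2 h. After washing, cells incubated with 0.5 mg/mL MTT for 120 min at 37 °C. Formazan dissolved in DMSO for 10 min at 37 °C and read at 540 nm.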

[6] = system: Trypanosoma cruzi; experiment: Inhibition of parasitic respiration in Trypanosoma cruzi tulahuen epimastigotes assessed as oxygen uptake at 0.42 mM relative to control; type: functional
[7] = system: Trypanosoma cruzi; experiment: Inhibition of parasitic respiration in Trypanosoma cruzi tulahuen epimastigotes assessed as oxygen uptake at 2 mM relative to control; type: functional
[8] = system: Trypanosoma cruzi; experiment: Inhibition of parasitic respiration in Trypanosoma cruzi tulahuen epimastigotes assessed as oxygen uptake at 0.83 mM relative to control; type: functional

SMILES | IC50 [4] [µM] | Oxygen uptake at 208 µM [1] [%] | Oxygen uptake at 104 µM [2] [%] | Activity [3] [%] | Cytotoxicity [5] [%] | Oxygen uptake at 420 µM [6] [%] | Oxygen uptake at 2000 µM [7] [%] | Oxygen uptake at 830 µM [8] [%]
CN(C)CCCCCCn1nc(OCc2ccccc2)c2cc([N+](=O)[O-])ccc21 | 9.4 | 59 | 100 | > 40 | 40 | 52 | – | –
CC(C)N(CCn1nc(OCc2ccccc2)c2cc([N+](=O)[O-])ccc21)C(C)C | 9.2 | – | – | < 30 | 0 | – | – | –
COc1nn(CCN(C)C)c2ccc([N+](=O)[O-])cc12 | > 25 | – | – | < 30 | 15 | – | – | –
O=[N+]([O-])c1ccc2c(c1)c(OCc1ccccc1)nn2CCN1CCCCC1 | 8.4 | – | – | < 30 | 27 | – | – | –
COc1nn(CCCN(C)C)c2ccc([N+](=O)[O-])cc12 | > 25 | – | – | < 30 | 29 | – | – | –
O=[N+]([O-])c1ccc2c(c1)c(OCc1ccccc1)nn2CCCCCN1CCc2ccccc2C1 | 12.9 | – | – | < 30 | 15 | – | – | –
COc1nn(CCN2CCOCC2)c2ccc([N+](=O)[O-])cc12 | > 25 | – | – | < 30 | 0 | – | – | –
O=[N+]([O-])c1ccc2c(c1)c(OCc1ccccc1)nn2CCCCCCN1CCCCC1 | 7.4 | – | – | < 30 | 33 | – | – | –
COc1nn(CCN2CCCCC2)c2ccc([N+](=O)[O-])cc12 | > 25 | – | – | < 30 | 10 | – | – | –
O=[N+]([O-])c1ccc2c(c1)c(OCc1ccccc1)nn2CCCCCN1CCCCCC1 | 10.5 | – | – | > 40 | 25 | – | – | –
CCN(CC)CCn1nc(OC)c2cc([N+](=O)[O-])ccc21 | > 25 | – | – | < 30 | 0 | – | – | –
COc1nn(CCCN2CCCCC2)c2ccc([N+](=O)[O-])cc12 | > 25 | – | – | < 30 | 0 | – | – | –

Second part, led by results:

IC50 [4] [µM] | SMILES | Oxygen uptake at 208 µM [1] [%] | Oxygen uptake at 104 µM [2] [%] | Activity [3] [%] | Cytotoxicity [5] [%] | Oxygen uptake at 420 µM [6] [%] | Oxygen uptake at 2000 µM [7] [%] | Oxygen uptake at 830 µM [8] [%]
7.5 | O=[N+]([O-])c1ccc2c(c1)c(OCc1ccccc1)nn2CCCCCN1CCCC1 | – | – | < 30 | 25 | – | – | –
67.8 | COc1nn(CCCBr)c2ccc([N+](=O)[O-])cc12 | – | – | < 30 | – | – | – | –
20.7 | O=[N+]([O-])c1ccc2c(c1)c(OCc1ccccc1)nn2CCCCCBr | – | – | < 30 | – | 100 | 38 | 100
11.3 | CCN(CC)CCn1nc(OCc2ccccc2)c2cc([N+](=O)[O-])ccc21 | – | – | < 30 | 30 | – | – | –
> 25 | O=[N+]([O-])c1ccc2c(c1)c(OCc1ccccc1)nn2CCN1CCOCC1 | – | – | < 30 | 0 | – | – | –
> 25 | COc1nn(CCN(C(C)C)C(C)C)c2ccc([N+](=O)[O-])cc12 | – | – | < 30 | 15 | – | – | –
19.3 | O=[N+]([O-])c1ccc2c(c1)c(OCc1ccccc1)nn2CCCCCCBr | – | – | < 30 | – | 100 | 100 | 100
25 | CN(C)CCn1nc(OCc2ccccc2)c2cc([N+](=O)[O-])ccc21 | 64 | – | < 30 | 12 | 51 | – | –
